Assay [1] can be described thus: Cytotoxicity against human GM00637 cells assessed as reduction in mean cell viability after 72 hrs by MTT assay. The class given is cell-based. The conditions noted are these: GM00637, 72 h. Summed up: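 SV40-transformed normal skin fibroblasts (GM00637) in MEM Eagle–Earle BSS with 15% heat-inactivated FBS, 2 mM L-glutamine, 2× amino acids and vitamins. Seeded at 10,000 cells/well and left 24 h to adhere. Ethanol-delivered compound (1% final) for 72 h at 37 °C, 5% CO₂. MTT formazan in DMSO read at 550/690 nm. Viability relative to vehicle; IC₅₀ by nonlinear regression.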
A general note: Tetrazolium dyes change colour on reduction, which living cells bring about.

For a further assay, the system named is DU-145. Kind of assay: Cytotoxicity against human DU145 cells assessed as reduction in mean cell viability after 72 hrs by MTT assay. Conditions: DU-145, 72 h. It is filed as functional, cell-based. Summed up: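 DU-145 prostate cells in RPMI-1640 with 10% heat-inactivated FBS, penicillin–streptomycin and 2 mM L-glutamine. Seeded at 2000 cells/well and left 24 h to adhere. Compound added in ethanol (1% final) for 72 h at 37 °C, 5% CO₂, with ethanol-only controls. Formazan dissolved in DMSO and read at 550 nm (690 nm reference). IC₅₀ derived by nonlinear regression of viability versus vehicle.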

The subject of the next assay is HeLa. Kind of assay: Cytotoxicity against human HeLa cells assessed as reduction in mean cell viability after 72 hrs by MTT assay. The class given is functional, cell-based. In outline: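 HeLa-CCL-2 cells in DMEM with 10% heat-inactivated FBS, 2 mM L-glutamine and nonessential amino acids. Plated at 1000 cells/well with 24 h adherence. Treated in ethanol (1% final) for 72 h at 37 °C under 5% CO₂, with ethanol controls. Absorbance of DMSO-dissolved formazan at 550 nm, 690 nm reference. IC₅₀ by nonlinear regression of percent viability.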

These results are taken from ChEMBL document CHEMBL2021842, “COMPARE analysis of the toxicity of an iminoquinone derivative of the imidazo[5,4-f]benzimidazoles with NAD(P)H:quinone oxidoreductase 1 (NQO1) activity and computational docking of quinones as NQO1 substrates” (Bioorg Med Chem, 2012).

In general, IC50 refers to the point on the concentration scale where inhibition reaches its midpoint. In the case of `O=C1c2nc3n(c2C(=O)c2c1nc1n2CCCC1)CCCC3`, the IC50 in assay [1] was above 5000 nM; in the assay on DU-145 it was 1730 nM; with HeLa it was 3330 nM.
Regarding `O=C1c2nc3n(c2C(=O)c2nc4n(c21)CCCC4)CCC3`, the IC50 in assay [1] is 1270 nM; in the assay with DU-145, 790 nM; in the assay on HeLa, 950 nM.
On the same counts, the results for `O=C1c2nc3n(c2C(=O)c2nc4n(c21)CCCCC4)CCCCC3` are above 5000 nM, 4460 nM and 1780 nM.
Consider `CCCCn1cnc2c1C(=O)c1nc3n(c1C2=O)CCCC3`, for which the IC50 in assay [1] amounted to 2120 nM; in the assay with DU-145, 1350 nM; with HeLa it was 1280 nM.
